Data set [1] relates to Human immunodeficiency virus 1. In words: Antiviral activity against HIV1 RF in CEM-SS cells assessed as inhibition of virus-induced cytopathic effect by XTT assay. To be noted: Human immunodeficiency virus 1, RF. The data set is classed as functional, organism-based. The method, boiled down: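 CEM-SS cells infected with HIV-1 RF; XTT cytoprotection read-out; EC50 is the concentration that inhibits 50% of viral cytopathic effect.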

Data set [2] can be described thus: Cytotoxicity against human CEM-SS cells. The class given is cell-based. A digest of the protocol: (§1)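 Mock-infected CEM-SS or MT-4 cells run alongside the antiviral cultures; CC50 is the concentration causing death of 50% of the cells.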
Data set [3] addresses 3',5'-cyclic-AMP phosphodiesterase 4B (Homo sapiens) (UniProt Q07343). In words: Inhibition of PDE4B2 expressed in COS7 cells assessed as cAMP hydrolysis at 100 uM. The class given is cell-based. The settings on record: COS-7.
Data set [4] has as its system Human immunodeficiency virus 2. In words: Antiviral activity against HIV2 ROD in MT4 cells assessed as inhibition of virus-induced cytopathic effect by MTT assay. The data set is classed as functional, organism-based. A digest of the protocol: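 MT-4 cells infected with HIV-2 ROD; protection from cytopathic effect read by MTT assay; EC50 is the concentration blocking 50% of virus-induced cell killing.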

In data set [5] the test system is Human immunodeficiency virus 1. In words: Antiviral activity against HIV1 3B in MT4 cells assessed as inhibition of virus-induced cytopathic effect by MTT assay. The data set is classed as functional, organism-based. To be noted: Human immunodeficiency virus 1, 3B. A digest of the protocol:
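Cytoprotection in MT-4 cells infected with HIV-1 IIIB, read by MTT assay; EC50 taken as the concentration giving 50% inhibition of viral cytopathic effect.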

Data set [6] can be described thus: Cytotoxicity against human MT4 cells. The data set is classed as cell-based. A digest of the protocol: as §1
Data set [7] concerns the target Human immunodeficiency virus type 1 reverse transcriptase (Human immunodeficiency virus 1, UniProt Q72547). In words: Inhibition of HIV1 reverse transcriptase. A digest of the protocol:
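Recombinant HIV-1 RT, p66/51 heterodimer; polymerase activity measured with poly(rC).oligo(dG) as template primer.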

Active and inactive are the calls of the source. The calls are words filed in the database; no cut-off is given here.

The record followed here is ChEMBL document CHEMBL1142364, “Investigation of the alkenyldiarylmethane non-nucleoside reverse transcriptase inhibitors as potential cAMP phosphodiesterase-4B2 inhibitors” (Bioorg Med Chem Lett, 2008).

By EC50 is commonly meant the concentration giving half of the maximal effect. A word on the CC50: it is the concentration giving 50% cytotoxicity. A high value points to better tolerance by the cells. A word on the inhibition: it is the drop in the measured response relative to a control, in per cent. One may read the IC50 as the concentration that inhibits the measured activity by half. Read a high IC50 as weaker potency.

Sequence of 3',5'-cyclic-AMP phosphodiesterase 4B (Homo sapiens) (Q07343 whole entry): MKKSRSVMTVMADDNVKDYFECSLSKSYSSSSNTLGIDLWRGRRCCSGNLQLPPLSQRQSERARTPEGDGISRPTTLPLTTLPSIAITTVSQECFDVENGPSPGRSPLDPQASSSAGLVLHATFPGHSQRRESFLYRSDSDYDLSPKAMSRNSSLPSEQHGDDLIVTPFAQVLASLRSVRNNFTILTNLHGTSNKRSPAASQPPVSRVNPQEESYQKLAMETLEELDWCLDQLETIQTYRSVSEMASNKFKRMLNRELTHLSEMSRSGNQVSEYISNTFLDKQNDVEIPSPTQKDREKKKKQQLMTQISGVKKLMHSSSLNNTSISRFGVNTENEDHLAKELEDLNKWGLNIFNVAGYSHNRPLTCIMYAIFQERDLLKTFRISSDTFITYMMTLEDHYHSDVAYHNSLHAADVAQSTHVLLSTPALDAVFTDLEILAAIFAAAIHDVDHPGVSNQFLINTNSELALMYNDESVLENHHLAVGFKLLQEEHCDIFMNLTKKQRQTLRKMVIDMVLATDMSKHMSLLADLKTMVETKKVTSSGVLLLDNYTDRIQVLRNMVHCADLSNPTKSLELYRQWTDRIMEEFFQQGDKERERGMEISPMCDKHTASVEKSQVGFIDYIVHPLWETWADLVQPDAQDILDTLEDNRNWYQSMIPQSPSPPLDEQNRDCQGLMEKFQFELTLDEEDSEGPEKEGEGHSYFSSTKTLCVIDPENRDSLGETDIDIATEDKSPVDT

Take `CCCCCC=C(c1cc(Cl)c(OC)c(C(=O)OC)c1)c1cc(Cl)c(OC)c(C(=O)OC)c1`: the EC50 in data set [1] stood at 16 µM. The same compound had a CC50 in data set [2] greater than 29 µM. Moreover, in data set [3], the outcome was inactive.
For the compound `COC(=O)CCC/C=C(\c1cc(C)c(OC)c(C(=O)OC)c1)c1cc(C)c2oc(=O)n(C)c2c1`, the result in data set [4] was inactive. Also, the concentration giving a half-maximal response (EC50) in data set [5] turned out to be 0.09 µM; in data set [1], 0.03 µM. Moreover, the inhibition in data set [3] was determined as 72%.
In the case of `Cc1ccnc2c1NC(=O)c1cccnc1N2C1CC1`, in data set [4], the result was inactive.
On to `COC(=O)CCCC=C(c1cc(C)c2oc(=O)n(C)c2c1)c1cc(C)c2oc(=O)n(C)c2c1`, for which, in data set [4], the outcome was inactive. Moreover, the results for the CC50 in data set [6] and in data set [2] were 33 µM and 31 µM, respectively. Besides, the results for the concentration for a half-maximal effect (EC50) in data set [5] and in data set [1] were 0.22 µM and 0.62 µM, respectively. Besides, half-maximal inhibition in data set [7] (IC50) was put at 0.5 µM. The inhibition in data set [3] turned out to be 71%.
As for `COc1ccc(C2CNC(=O)C2)cc1OC1CCCC1` (stereo not drawn), the inhibition in data set [3] was 100%.
On to `COC(=O)c1cc(C(=CCCCSC)c2cc(Cl)c(OC)c(C(=O)OC)c2)cc(Cl)c1OC`, for which the EC50 in data set [1] stood at 5.3 µM. The same compound showed an IC50 in data set [7] greater than 100 µM. This compound showed a CC50 in data set [2] greater than 20 µM. In addition, the inhibition in data set [3] came out at 20%.
For `COC(=O)c1cc(C(=CCCCc2ccccc2)c2cc(Br)c(OC)c(C(=O)OC)c2)cc(Br)c1OC`, the EC50 in data set [4] (Human immunodeficiency virus 2, ROD) worked out at 21 µM. For the same compound, the CC50 in data set [6] is greater than 198 µM; in data set [2], greater than 200 µM. Further, the IC50 in data set [7] was greater than 100 µM. Further, the result in data set [3] was inactive.
As for `COC(=O)CCCC=C(c1cc(Br)c(OC)c(C(=O)OC)c1)c1cc(Br)c(OC)c(C(=O)OC)c1`, in data set [4], the outcome was inactive. For the same compound, the EC50 in data set [1] came out at 0.001 µM. The inhibition in data set [3] came to 40%.
